ChEMBL document CHEMBL1125014, “Synthesis and structure-activity relationships of new 9-N-alkyl derivatives of 9(S)-erythromycylamine” (1990)
Converted amounts (≈) assume the structure as drawn.

Assays:
Format in all cases: functional
Haemophilus influenzae [1] = experiment: MIC value was measured against haemophilus influenzae CL
Staphylococcus aureus [2] = experiment: Effective dose against mice infected with Staphylococcus aureus after peroral administration (in vivo); settings: in Mus musculus, po
Streptococcus pneumoniae [3] = experiment: Effective dose against mice infected with streptococcus pneumoniae after peroral administration (in vivo); settings: in Mus musculus, po
Streptococcus pyogenes [4] = experiment: Effective dose against mice infected with streptococcus pyogenes after peroral administration (in vivo); settings: in Mus musculus, po
Streptococcus pneumoniae [5] = experiment: MIC value was measured against streptococcus pneumoniae park1
In short: (§1)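 Susceptibility determined by standard agar-dilution method against a panel of bacterial strains.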

Staphylococcus aureus [6] = experiment: MIC value measured against staphylococcus aureus X1
Enterococcus faecalis [7] = experiment: MIC value was measured against streptococcus faecalis X66; in short: as §1
Streptococcus pyogenes [8] = experiment: MIC value measured against streptococcus pyogenes C203
[9] = tested on: Staphylococcus epidermidis; experiment: microbe, parasite or virus in culture
Haemophilus influenzae [10] = experiment: MIC value was measured against haemophilus influenzae.; in short: as §1
Enterococcus faecalis [11] = experiment: MIC value was measured against streptococcus faecalis.
Streptococcus pneumoniae [12] = experiment: MIC value measured against streptococcus pneumoniae Park1
Mus musculus = species on record: Mus musculus; experiment: ED50 value was measured against streptococcus pyogenes infection in mice.
In short: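 Infected mice were dosed orally or subcutaneously at 1 and 5 h postinfection, 0.25 mL of antibiotic solution in 10% aqueous ethanol per dose. Tartaric acid was added where needed for solubility. Several dose concentrations were tested to give the ED50.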

`CC[C@H]1OC(=O)[C@H](C)[C@@H](OC2CC(C)(OC)C(O)C(C)O2)[C@H](C)[C@@H](OC2OC(C)CC(N(C)C)C2O)[C@](C)(O)C[C@@H](C)[C@H]2[C@H](C)[C@@H](OCN2Cc2ccccc2)[C@]1(C)O` (some centres undefined) showed an MIC (Haemophilus influenzae [1]) of 4 µg/mL (≈ 4.78 µM), an ED50 (Staphylococcus aureus [2]) greater than 50 mg/kg and an ED50 (Streptococcus pneumoniae [3]) of 15 mg/kg. It also gave an ED50 (Streptococcus pyogenes [4]) of 16 mg/kg, an MIC (Streptococcus pneumoniae [5]) of 0.06 µg/mL (≈ 0.0717 µM) and an MIC (Staphylococcus aureus [6]) of 1 µg/mL (≈ 1.19 µM). For the same compound, the MIC (Enterococcus faecalis [7]) was 0.5 µg/mL (≈ 0.597 µM), the MIC (Streptococcus pyogenes [8]) was 0.12 µg/mL (≈ 0.143 µM) and the MIC [9] was 0.5 µg/mL (≈ 0.597 µM).
`CCCCC/C=C\CCCN[C@@H]1[C@H](C)[C@@H](O)[C@](C)(O)[C@@H](CC)OC(=O)[C@H](C)[C@@H](OC2CC(C)(OC)C(O)C(C)O2)[C@H](C)[C@@H](OC2OC(C)CC(N(C)C)C2O)[C@](C)(O)C[C@H]1C` (some centres undefined) was tested, and the MIC (Haemophilus influenzae [10]) was 2 µg/mL (≈ 2.29 µM), the MIC (Haemophilus influenzae [1]) was 2 µg/mL (≈ 2.29 µM) and the MIC (Staphylococcus aureus [6]) was 0.25 µg/mL (≈ 0.286 µM). It also gave an MIC (Enterococcus faecalis [11]) of 0.25 µg/mL (≈ 0.286 µM), an MIC (Streptococcus pyogenes [8]) of 0.008 µg/mL (≈ 0.00916 µM) and an MIC [9] of 0.12 µg/mL (≈ 0.137 µM).
`CCCN1CO[C@@H]2[C@@H](C)[C@@H]1[C@H](C)C[C@@](C)(O)[C@H](OC1OC(C)CC(N(C)C)C1O)[C@@H](C)[C@H](OC1CC(C)(OC)C(O)C(C)O1)[C@@H](C)C(=O)O[C@H](CC)[C@@]2(C)O` (some centres undefined) gave an MIC (Haemophilus influenzae [1]) of 1 µg/mL (≈ 1.27 µM), an ED50 (Staphylococcus aureus [2]) of 7 mg/kg and an ED50 (Streptococcus pneumoniae [3]) of 5 mg/kg. It also gave an ED50 (Streptococcus pyogenes [4]) of 5 mg/kg, an MIC (Streptococcus pneumoniae [5]) of 0.008 µg/mL (≈ 0.0101 µM) and an MIC (Staphylococcus aureus [6]) of 0.25 µg/mL (≈ 0.317 µM). For the same compound, the MIC (Enterococcus faecalis [7]) was 0.12 µg/mL (≈ 0.152 µM), the MIC (Streptococcus pyogenes [8]) was 0.008 µg/mL (≈ 0.0101 µM) and the MIC [9] was 0.12 µg/mL (≈ 0.152 µM).
`CC[C@H]1OC(=O)[C@H](C)[C@@H](OC2CC(C)(OC)C(O)C(C)O2)[C@H](C)[C@@H](OC2OC(C)CC(N(C)C)C2O)[C@](C)(O)C[C@@H](C)[C@H](N)[C@H](C)[C@@H](O)[C@H]1C` (some centres undefined) gave an MIC (Haemophilus influenzae [1]) of 1 µg/mL (≈ 1.39 µM), an MIC (Streptococcus pneumoniae [12]) of 0.015 µg/mL (≈ 0.0209 µM) and an MIC (Staphylococcus aureus [6]) of 0.25 µg/mL (≈ 0.348 µM). The MIC (Enterococcus faecalis [11]) was 0.12 µg/mL (≈ 0.167 µM), the MIC (Streptococcus pyogenes [8]) was 0.015 µg/mL (≈ 0.0209 µM) and the MIC [9] was 0.12 µg/mL (≈ 0.167 µM).
For `CC[C@H]1OC(=O)[C@H](C)[C@@H](OC2CC(C)(OC)C(O)C(C)O2)[C@H](C)[C@@H](OC2OC(C)CC(N(C)C)C2O)[C@](C)(O)C[C@@H](C)[C@H](NCC#Cc2ccccc2)[C@H](C)[C@@H](O)[C@]1(C)O` (some centres undefined), the MIC (Haemophilus influenzae [1]) was 4 µg/mL (≈ 4.71 µM), the ED50 (Staphylococcus aureus [2]) was greater than 50 mg/kg and the ED50 (Streptococcus pneumoniae [3]) was 34 mg/kg. The ED50 (Streptococcus pyogenes [4]) was 27 mg/kg, the MIC (Streptococcus pneumoniae [5]) was 0.008 µg/mL (≈ 0.00942 µM) and the MIC (Staphylococcus aureus [6]) was 1 µg/mL (≈ 1.18 µM). It also gave an MIC (Enterococcus faecalis [7]) of 0.25 µg/mL (≈ 0.294 µM), an MIC (Streptococcus pyogenes [8]) of 0.008 µg/mL (≈ 0.00942 µM) and an MIC [9] of 0.5 µg/mL (≈ 0.589 µM).
For `CC[C@H]1OC(=O)[C@H](C)[C@@H](OC2CC(C)(OC)C(O)C(C)O2)[C@H](C)[C@@H](OC2OC(C)CC(N(C)C)C2O)[C@](C)(O)C[C@@H](C)[C@H]2[C@H](C)[C@@H](OCN2C(C)C)[C@]1(C)O` (some centres undefined), the MIC (Haemophilus influenzae [1]) was 4 µg/mL (≈ 5.07 µM), the ED50 (Staphylococcus aureus [2]) was 9 mg/kg and the ED50 (Streptococcus pneumoniae [3]) was 6 mg/kg. It also gave an ED50 (Streptococcus pyogenes [4]) of 7 mg/kg, an MIC (Streptococcus pneumoniae [5]) of 0.06 µg/mL (≈ 0.076 µM) and an MIC (Staphylococcus aureus [6]) of 1 µg/mL (≈ 1.27 µM). For the same compound, the MIC (Enterococcus faecalis [7]) was 0.25 µg/mL (≈ 0.317 µM), the MIC (Streptococcus pyogenes [8]) was 0.12 µg/mL (≈ 0.152 µM) and the MIC [9] was 0.5 µg/mL (≈ 0.634 µM).
`CC[C@H]1OC(=O)[C@H](C)[C@@H](OC2CC(C)(OC)C(O)C(C)O2)[C@H](C)[C@@H](OC2OC(C)CC(N(C)C)C2O)[C@](C)(O)C[C@@H](C)[C@H]2[C@H](C)[C@@H](OCN2C2CCCC2)[C@]1(C)O` (some centres undefined) gave an MIC (Haemophilus influenzae [1]) of 4 µg/mL (≈ 4.91 µM), an ED50 (Staphylococcus aureus [2]) greater than 50 mg/kg and an ED50 (Streptococcus pneumoniae [3]) of 9 mg/kg. For the same compound, the ED50 (Streptococcus pyogenes [4]) was 10 mg/kg, the MIC (Streptococcus pneumoniae [5]) was 0.06 µg/mL (≈ 0.0736 µM) and the MIC (Staphylococcus aureus [6]) was 1 µg/mL (≈ 1.23 µM). For the same compound, the MIC (Enterococcus faecalis [7]) was 0.5 µg/mL (≈ 0.613 µM), the MIC (Streptococcus pyogenes [8]) was 0.12 µg/mL (≈ 0.147 µM) and the MIC [9] was 1 µg/mL (≈ 1.23 µM).
In the case of `CC[C@H]1OC(=O)[C@H](C)[C@@H](OC2CC(C)(OC)C(O)C(C)O2)[C@H](C)[C@@H](OC2OC(C)CC(N(C)C)C2O)[C@](C)(O)C[C@@H](C)[C@H](NCCC2=C(C)CCCC2(C)C)[C@H](C)[C@@H](O)[C@]1(C)O` (some centres undefined), the MIC (Haemophilus influenzae [1]) is reported as 4 µg/mL (≈ 4.52 µM), the ED50 (Staphylococcus aureus [2]) is reported as greater than 50 mg/kg and the ED50 (Streptococcus pneumoniae [3]) is reported as greater than 50 mg/kg. The ED50 (Streptococcus pyogenes [4]) was greater than 50 mg/kg, the MIC (Staphylococcus aureus [6]) was 1 µg/mL (≈ 1.13 µM) and the MIC (Enterococcus faecalis [7]) was 0.12 µg/mL (≈ 0.136 µM). The MIC (Streptococcus pyogenes [8]) was 0.5 µg/mL (≈ 0.565 µM) and the MIC [9] was 1 µg/mL (≈ 1.13 µM).
For `CC[C@H]1OC(=O)[C@H](C)[C@@H](OC2CC(C)(OC)C(O)C(C)O2)[C@H](C)[C@@H](OC2OC(C)CC(N(C)C)C2O)[C@](C)(O)C[C@@H](C)[C@H](NCCCSC)[C@H](C)[C@@H](O)[C@]1(C)O` (some centres undefined), the MIC (Haemophilus influenzae [10]) was 4 µg/mL (≈ 4.86 µM), the MIC (Haemophilus influenzae [1]) was 4 µg/mL (≈ 4.86 µM) and the ED50 (Staphylococcus aureus [2]) was 50 mg/kg. For the same compound, the ED50 (Streptococcus pneumoniae [3]) was 18 mg/kg, the ED50 (Mus musculus) was 7 mg/kg and the MIC (Streptococcus pneumoniae [12]) was 0.015 µg/mL (≈ 0.0182 µM). The MIC (Streptococcus pyogenes [8]) was 0.015 µg/mL (≈ 0.0182 µM) and the MIC [9] was 0.5 µg/mL (≈ 0.607 µM).
Work on `CC[C@H]1OC(=O)[C@H](C)[C@@H](OC2CC(C)(OC)C(O)C(C)O2)[C@H](C)[C@@H](OC2OC(C)CC(N(C)C)C2O)[C@](C)(O)C[C@@H](C)[C@H](NC2CCCCC2)[C@H](C)[C@@H](O)[C@]1(C)O` (some centres undefined) yielded an MIC (Haemophilus influenzae [1]) of 4 µg/mL (≈ 4.9 µM), an MIC (Streptococcus pneumoniae [12]) of 0.03 µg/mL (≈ 0.0367 µM) and an MIC (Staphylococcus aureus [6]) of 0.5 µg/mL (≈ 0.612 µM). For the same compound, the MIC (Enterococcus faecalis [11]) was 0.25 µg/mL (≈ 0.306 µM), the MIC (Streptococcus pyogenes [8]) was 0.06 µg/mL (≈ 0.0734 µM) and the MIC [9] was 0.5 µg/mL (≈ 0.612 µM).
